Experimental data gathered from unrelated publications.
Lines come from different studies, so protocols differ.
Target: Serine/threonine-protein kinase 38 (STK38, Homo sapiens, UniProt Q15208)

Compound | assay | conditions | remaining binding
COc1ccc2c(O[C@@H]3C[C@H]4C(=O)N[C@]5(C(=O)O)CC5/C=C\CCCCC[C@H](NC(=O)OC5CCCC5)C(=O)N4C3)cc(-c3csc(NC(=O)C(C)C)n3)nc2c1C (stereo partly drawn) | cell-free assay, competition with immobilised ligand | 1 µM | 50%
C[C@@H](c1ccc(-n2cnc3c(N)ncnc32)cc1)N1CCc2nn(C)c(Cc3ccccc3)c2C1=O | binding, competition with immobilised ligand | 0.1 µM | 71%
N[C@H]1CCN(c2nccc(-c3cnn4ncccc34)n2)C1 | binding | 1 µM | 100%
O=C(NCC1CCOCC1)c1n[nH]cc1NC(=O)c1c(F)cccc1F | binding, competition with immobilised ligand | 1 µM | 84%
Cc1c[nH]c2nccc(Oc3c(F)cc(Nc4cc(Cl)nc(N)n4)cc3F)c12 | cell-free assay, competition with immobilised ligand | 0.1 µM | 89%
COc1ccnn2ncc(-c3ccnc(N(C)C)n3)c12 | binding | 1 µM | 100%
C=CC(=O)N1CCC(C(=O)NCC(=O)N2CCN(c3nc(-c4cnc(N)nc4C(F)F)nc(N4CCOCC4)n3)CC2)CC1 | binding, competition with immobilised ligand | 1 µM | 88%
CN(c1nccc(-c2cnn3ncccc23)n1)C1CC1 | binding | 1 µM | 100%
Cc1cc(-n2nc(Cc3cc(F)cc(C(F)(F)F)c3)nc2C)ccc1C(N)=O | cell-free assay, competition with immobilised ligand | 1 µM | 83%
COc1cnc(Nc2cccc(S(N)(=O)=O)c2)nc1N1CCN(c2ccccc2)CC1 | binding, competition with immobilised ligand | 1 µM | 78%
Cc1nc(N2CC[C@@H](O)C2)ncc1-c1cc(C(F)(F)F)cc2[nH]ncc12 | binding, competition with immobilised ligand | 1 µM | 95%
CCN1CCN(Cc2ccc(C(=O)Nc3ccc(C)c(Oc4ccc5c(c4)CC(=O)N5)c3)cc2C(F)(F)F)CC1 | binding, competition with immobilised ligand | 1 µM | 100%
Cc1cnc(Nc2ccc(C(=O)N3CCC(N4CCCC4)CC3)cc2)nc1-c1cc2ccccc2s1 | binding, competition with immobilised ligand | 1 µM | 79%
c1cnn2ncc(-c3ccnc(N4CCC45COC5)n3)c2c1 | binding | 1 µM | 87%
O=C(NCCCN1CCOCC1)c1ccc(Nc2ncc(Cl)c(-c3ccc(Cl)s3)n2)cc1 | binding, competition with immobilised ligand | 1 µM | 76%
Nc1ncc2c(n1)-c1c([nH]c3ccc(C#CC4CC4)cc13)CCCC2 | binding, competition with immobilised ligand | 1 µM | 87%
Cc1cnn2ncc(-c3ccnc(N(C)C)n3)c2c1 | binding | 1 µM | 100%
Cc1c(NC(=O)c2cc(C(N)=O)nc3cc(F)ccc23)c(C(F)(F)F)nn1Cc1ccc(C(C)(C)C)cc1 | cell-free assay, competition with immobilised ligand | 1 µM | 93%
O=C(c1ccc(Nc2nccc(-c3cc4ccccc4s3)n2)cc1)N1CCC(N2CCCC2)CC1 | binding, competition with immobilised ligand | 1 µM | 76%
Cn1nc(C(F)(F)F)cc1-c1cnc(N2CCc3cc(S(=O)(=O)Nc4c(F)cc(Cl)cc4F)cc(N4CCCC4=O)c32)nc1 | cell-free assay, competition with immobilised ligand | 1 µM | 97%
C[C@H]1CCN(c2nccc(-c3cnn4ncccc34)n2)C1 | binding | 1 µM | 93%
